From PMC6842100 (Molecular neurobiology, 2019)

Key:
LRP1 = test: Aβ-induced soluble LRP1 in HBMEC media upon MMP9 inhibition; type: cell-based, human; details: Aβ(1-42) 2μM plus inhibitor 1μM, 48 hours at 37°C, ELISA, n = 3
LDLR = test: Aβ-induced soluble LDLR in HBMEC media upon MMP9 inhibition; type: cell-based, human; details: Aβ(1-42) 2μM plus inhibitor 1μM, 48 hours at 37°C, ELISA, n = 3
[1] = system: in vitro model of the BBB (HBMEC monolayer); test: Paracellular marker; type: cell-based, human; details: each SB-3CT concentration (0.1, 0.5, 1, 5, 10μM), data not shown
Summary of the method: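 HBMEC were seeded at 100,000 cells/cm² on fibronectin-coated (4 µg/cm²) 0.4 µm-pore inserts (0.3 cm²) to form a polarized monolayer. Inserts holding test compound were exposed to wells with 10 kD lucifer yellow dextran at 37 °C. Basolateral was sampled at time 0 and apical at 0, 30 and 60 min (basolateral-to-apical). Apparent permeability = 1/AC0 × dQ/dt, compared with control.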

apoE-TR mice = test: Mouse Aβ BBB clearance model: human Aβ; type: in vivo; details: SB-3CT 25 mg/kg i.p., plasma human Aβ(1-42) ELISA, n = 4
HBMEC = test: LDH cytotoxicity assay in HBMEC extracellular media; type: cell-based, human; details: 48 hours at 37°C, data not shown

Row | Compound | decrease of soluble LRP1 levels compared to Aβ alone (LRP1) | reduction of soluble LDLR levels compared to Aβ alone (LDLR) | BBB monolayer integrity: movement of 10kDa lucifer yellow dextran vs control [1] | extent of Aβ BBB elimination in SB-3CT-treated apoE4-TR mice versus apoE3-TR animals (apoE-TR mice) | LDH release (HBMEC; 20μM Aβ) | cellular toxicity (LDH cytotoxicity assay) (HBMEC; Aβ concentrations 0 to 2μM)
1 | O=S(=O)(CC1CS1)c1ccc(Oc2ccccc2)cc1 (stereo not shown) [SB-3CT] | approximately 40% | approximately 40% | no difference | the same as that observed in the apoE3-TR animals |  | 
2 | CNC(=O)[C@@H](NC(=O)[C@H](CC(C)C)[C@H](O)C(=O)NO)C(C)(C)C [marimastat] |  | approximately 40% |  |  |  | 
3 | Aβ(1-42): unlabeled human beta-amyloid (1-42) peptide, purchased from Invitrogen, used in monomeric form |  |  |  |  | significant increase in LDH release | no cellular toxicity was observed
